Test results from ChEMBL document CHEMBL1125057, “Synthesis and antihypertensive activity of 4-(substituted-carbonylamino)-2H-1-benzopyrans” (1990).

Columns and labels:
Type in all cases: functional
[1] = system: Rattus norvegicus; assay: Systolic blood pressure at intervals from 1 to 6 hr in groups of six rats after 0.3 mg/kg p.o. administration.; conditions: route oral
In short: (§1)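 Conscious spontaneously hypertensive rats of Okamoto origin, 14-24 weeks old, with systolic pressure >180 mmHg, were used in groups of six. Dosing was oral by esophageal needle as a solution or suspension in 1% w/v methylcellulose. Systolic pressure was taken by tail-cuff before dosing and at intervals up to 6 h postdose. Each determination was the mean of at least six recordings.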

[2] = system: Rattus norvegicus; assay: Systolic blood pressure was measured at intervals from 1 to 6 hr in groups of six rats after oral administration of a dose of 1.0 mg/kg; in short: as §1
[3] = system: Rattus norvegicus; assay: Systolic blood pressure was measured at intervals from 1 to 6 hr in groups of six rats after oral administration of a dose of 0.1 mg/kg; in short: as §1
[4] = species on record: Oryctolagus cuniculus; assay: Increase in rubidium-86 efflux in rabbit isolated mesenteric artery over basal rate
In short: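 Segments (10-20 mg wet weight) of New Zealand White rabbit mesenteric artery were held 30 min in aerated (19:1 O2-CO2) HEPES buffer, pH 7.4, at 37 °C. They were loaded with 100-200 µCi rubidium-86 over 90 min, then moved every 3 min through label-free buffer. Compound at 1 × 10^-5 M was present over min 30-48. Efflux was counted by liquid scintillation. Value is the maximum rate coefficient over min 30-45 as a percentage of basal (mean over min 21-30), ± standard error.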

[5] = system: Rattus norvegicus; assay: Systolic blood pressure was measured at intervals from 1 to 6 hr in groups of six rats after oral administration of a dose of 10 mg/kg; in short: as §1
[6] = system: Rattus norvegicus; assay: Systolic blood pressure was measured at intervals from 1 to 6 h in groups of six rats after oral administration of a dose of 1 mg/kg; in short: as §1
[7] = system: Rattus norvegicus; assay: Systolic blood pressure was measured at intervals from 1 to 6 hr in groups of six rats after oral administration of a dose of 3 mg/kg; in short: as §1
[8] = system: Rattus norvegicus; assay: Systolic blood pressure was measured at intervals from 1 to 6 hr in groups of six rats after oral administration of a dose of 1 mg/kg; in short: as §1
[9] = system: Rattus norvegicus; assay: Systolic blood pressure was measured at intervals from 1 to 6 hr in groups of six rats after oral administration of a dose of 10.0 mg/kg; in short: as §1

| SMILES | Decrease in blood pressure [1] | Decrease in blood pressure [2] | Decrease in blood pressure [5] | also measured |
| --- | --- | --- | --- | --- |
| CCC(=O)NC1c2cc(C#N)ccc2OC(C)(C)[C@H]1O (some centres not stated) | 10% | 29% | – | – |
| CC1(C)Oc2ccc(C#N)cc2C(NC(=O)c2ccco2)[C@@H]1O (some centres not stated) | 11% | 54% | – | – |
| CC(=O)NC1c2cc(Br)c([N+](=O)[O-])cc2OC(C)(C)[C@H]1O (some centres not stated) | 25% | 51% | – | – |
| CC1(C)Oc2ccc(C#N)cc2C(NC(=O)c2ccc[nH]2)[C@@H]1O (some centres not stated) | 12% | 50% | – | – |
| CC(=O)NC1c2cc(C(C)=O)ccc2OC(C)(C)[C@H]1O (some centres not stated) | 23% | 61% | – | Decrease in blood pressure [3]: 20%; Increase [4]: 38% |
| COCC(=O)NC1c2cc(C#N)ccc2OC(C)(C)[C@H]1O (some centres not stated) | 16% | 32% | – | – |
| CC(=O)NC1c2cc(C#N)ccc2OC(C)(C)[C@H]1O (some centres not stated) | 47% | 67% | – | Decrease in blood pressure [3]: 18%; Increase [4]: 59% |
| CC1(C)Oc2ccc(C#N)cc2C(NC(=O)c2cccnc2)[C@@H]1O (some centres not stated) | 27% | 43% | – | – |
| CNCC(=O)NC1c2cc(C#N)ccc2OC(C)(C)[C@H]1O (some centres not stated) | – | – | 15% | – |
| CC1(C)Oc2ccc(C#N)cc2C(N2CCCC2=O)C1O (configuration not stated) [CROMAKALIM] | 39% | 47% | – | Decrease in blood pressure [3]: 13%; Increase [4]: 110% |
| CC(=O)NC1CC(C)(C)Oc2ccc(C#N)cc21 (configuration not stated) | 18% | 44% | – | – |
| CC(=O)NC1c2cc(C#N)ccc2OC(C)(C)[C@H]1OC(C)=O (some centres not stated) | 34% | – | – | Decrease in blood pressure [3]: 9%; Decrease in blood pressure [6]: 61% |
| CC(=O)Nc1cc2c(cc1[N+](=O)[O-])C(NC(C)=O)[C@H](O)C(C)(C)O2 (some centres not stated) | 38% | – | – | Decrease in blood pressure [3]: 9% |
| CCCCC(=O)NC1c2cc(C#N)ccc2OC(C)(C)[C@H]1O (some centres not stated) | – | – | 64% | Decrease in blood pressure [7]: 18% |
| CC1(C)Oc2ccc(C#N)cc2C(NC(=O)c2ccoc2)[C@@H]1O (some centres not stated) | 19% | 35% | – | – |
| CC1(C)Oc2ccc(C#N)cc2C(NC(=O)NC(=O)C(Cl)(Cl)Cl)[C@@H]1O (some centres not stated) | – | – | 28% | Decrease in blood pressure [8]: 13% |
| CC(=O)N(C)C1c2cc(C#N)ccc2OC(C)(C)[C@H]1O (some centres not stated) | 11% | 31% | – | – |
| CCN(C(C)=O)C1c2cc(C#N)ccc2OC(C)(C)[C@H]1O (some centres not stated) | 14% | 22% | – | – |
| CC(=O)Nc1cc2c(cc1[N+](=O)[O-])OC(C)(C)[C@@H](O)C2NC(C)=O (some centres not stated) | – | – | – | Decrease in blood pressure [7]: 16% |
| CCCCNC(=O)NC1c2cc(C#N)ccc2OC(C)(C)[C@H]1O (some centres not stated) | – | – | 29% | Decrease in blood pressure [8]: 11% |

| SMILES | Decrease in blood pressure [1] | Decrease in blood pressure [2] | Decrease in blood pressure [5] | also measured |
| --- | --- | --- | --- | --- |
| CC(=O)NC1c2cc(C#N)c([N+](=O)[O-])cc2OC(C)(C)[C@H]1O (some centres not stated) | 46% | – | – | Decrease in blood pressure [3]: 26% |
| CC(=S)NC1c2cc(C#N)ccc2OC(C)(C)[C@H]1O (some centres not stated) | 26% | 53% | – | – |
| CC(N/C(=N\C#N)Nc1ccncc1)C(C)(C)C (configuration not stated) [PINACIDIL ANHYDROUS] | – | – | – | Decrease in blood pressure [7]: 39%; Increase [4]: 72%; Decrease in blood pressure [8]: 11% |
| CC1(C)Oc2ccc(C#N)cc2C(NC(=O)Nc2ccccc2)[C@@H]1O (some centres not stated) | – | – | 13% | – |
| CC1(C)Oc2ccc(C#N)cc2C(NC(=O)c2ccccn2)[C@@H]1O (some centres not stated) | 36% | – | – | Decrease in blood pressure [3]: 22%; Increase [4]: 53% |
| CC(C)(C)NC(=O)NC1c2cc(C#N)ccc2OC(C)(C)[C@H]1O (some centres not stated) | – | – | 8% | – |
| CCOC(=O)NC1c2cc(C#N)ccc2OC(C)(C)[C@H]1O (some centres not stated) | – | – | – | Decrease in blood pressure [7]: 22%; Decrease in blood pressure [9]: 54%; Decrease in blood pressure [8]: 13% |
| CC1(C)Oc2ccc(C#N)cc2C(NC(=O)c2ccc3ccccc3c2)[C@@H]1O (some centres not stated) | – | – | 35% | Increase [4]: 17%; Decrease in blood pressure [8]: 6% |
| CC(=O)NC1c2cc(Cl)ccc2OC(C)(C)[C@H]1O (some centres not stated) | – | – | 34% | Decrease in blood pressure [8]: 8% |
| CC(=O)NC1=CC(C)(C)Oc2ccc(C#N)cc21 | – | – | – | Decrease in blood pressure [7]: 52%; Decrease in blood pressure [8]: 20% |
| CCCN(C(C)=O)C1c2cc(C#N)ccc2OC(C)(C)[C@H]1O (some centres not stated) | – | – | – | Decrease in blood pressure [7]: 58%; Decrease in blood pressure [8]: 24% |
| CC1(C)Oc2ccc(C#N)cc2C(NC=O)[C@@H]1O (some centres not stated) | – | – | 26% | Decrease in blood pressure [8]: 10% |
| CC1(C)Oc2ccc(C#N)cc2C(NC(=O)c2c[nH]c3ccccc23)[C@@H]1O (some centres not stated) | – | – | 13% | – |
| CC1(C)Oc2ccc(C#N)cc2C(NC(=O)c2ccccc2)[C@@H]1O (some centres not stated) | 16% | 41% | – | – |
| CC1(C)Oc2ccc(C#N)cc2C(NC(N)=O)[C@@H]1O (some centres not stated) | – | – | – | Decrease in blood pressure [7]: 46%; Decrease in blood pressure [9]: 56%; Decrease in blood pressure [8]: 18% |
| CC1(C)Oc2ccc(C#N)cc2C(NC(=O)CCl)[C@@H]1O (some centres not stated) | – | – | 28% | – |
| CNC(=O)NC1c2cc(C#N)ccc2OC(C)(C)[C@H]1O (some centres not stated) | 31% | 61% | – | Decrease in blood pressure [3]: 14%; Increase [4]: 63% |
| CCOC(=O)C(=O)NC1c2cc(C#N)ccc2OC(C)(C)[C@H]1O (some centres not stated) | – | – | 12% | – |
| CC(=O)NC1c2ccccc2OC(C)(C)[C@H]1O (some centres not stated) | – | – | 13% | – |
| C/N=C(/S)NC1c2cc(C#N)ccc2OC(C)(C)[C@H]1O (some centres not stated) | – | – | – | Decrease in blood pressure [7]: 33%; Decrease in blood pressure [9]: 50%; Decrease in blood pressure [8]: 16% |
